Source: publication PMC3172161 (ACS chemical neuroscience, 2011)
Read-outs that look alike come from different tables or passages of the source.

Assays:
rat mGlu5 [1] = molecular target: T1, rat mGlu5 (Rattus norvegicus, UniProt P31424); assay: Calcium mobilization assay; format: cell-based; conditions: for % Glu Max: amplitude of response in the presence of 30 μM test compound as a percentage of maximal response (100 μM glutamate)
Summary of the method: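 HEK293A cells stably expressing rat mGlu5 were plated at 20K/well and grown overnight at 37 °C in 6% CO2. They were loaded with 2 μM Fluo-4 AM at 37 °C in HBSS with 20 mM HEPES and 2.5 mM probenecid. Compound (10-point 1:3 series, 30 μM–1 nM final) was added 140 s before EC20 glutamate, then EC80 glutamate 74 s later. Ca2+ fluorescence read at 1 Hz; IC50 from four-parameter logistic fit.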

rat mGlu5 [2] = molecular target: T1, rat mGlu5; assay: Radioligand binding assay, [3H]methoxyPEPy competition
Summary of the method: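 Competition binding used membranes from rat mGlu5 HEK293A cells (40 μg/well) in 50 mM Tris/0.9% NaCl, pH 7.4, with [3H]methoxyPEPy (2 nM final) and test compound. Incubation was 1 h at room temperature with shaking, then GF/B filtration, 3–4 buffer washes and scintillation counting. Non-specific binding defined with 5 μM MPEP; curves fitted by four-parameter logistic equation.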

[3] = molecular target: mGlu5 in rat cortical astrocytes (Rattus norvegicus, UniProt P31424); assay: Rat cortical astrocytes assay; format: cell-based; conditions: fixed concentration 10 μM, increasing concentrations of glutamate
mGlu1 = mGlu1 (Homo sapiens, UniProt Q13255); assay: Cell based functional selectivity assay
mGlu2 = mGlu2 (Homo sapiens, UniProt Q14416); assay: Cell based functional selectivity assay
mGlu3 = mGlu3 (Homo sapiens, UniProt Q14832); assay: Cell based functional selectivity assay
mGlu4 = mGlu4 (Homo sapiens, UniProt Q14833); assay: Cell based functional selectivity assay
mGlu7 = mGlu7 (Homo sapiens, UniProt Q14831); assay: Cell based functional selectivity assay
mGlu8 = mGlu8 (Homo sapiens, UniProt O00222); assay: Cell based functional selectivity assay
[4] = Stability in liver microsomes; format: in vitro ADME; conditions: mouse liver microsomes; 1 μM, 15 min, 37 °C, NADPH
Summary of the method: (§1)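 Test compound at 1 μM was incubated 15 min at 37 °C with shaking, with human or mouse liver microsomes, phosphate buffer and NADPH. Samples were analysed by UPLC-ESI-MS/MS on a C18 column with a formic acid/acetonitrile gradient. % parent remaining was calculated against similarly prepared un-incubated controls.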

[5] = Stability in liver microsomes; format: in vitro ADME; conditions: human liver microsomes; 1 μM, 15 min, 37 °C, NADPH
Summary of the method: as §1

[6] = Brain homogenate binding assay; format: in vitro ADME; conditions: mouse
Summary of the method: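 Fresh mouse brains (6–8) were homogenized 1:3 (w/w) in PBS on ice, spiked at 1000 ng/g and run in triplicate. Rapid equilibrium dialysis was against PBS for 4 h at 37 °C, 130 rpm. Matrix-balanced aliquots were extracted with acetonitrile/internal standard and analysed by LC/MS/MS. fu = buffer/homogenate peak-area ratio, corrected for homogenate dilution.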

[7] = Plasma protein binding assay; format: in vitro ADME; conditions: mouse
[8] = Plasma protein binding assay; format: in vitro ADME; conditions: human
[9] = Mouse pharmacokinetic study, intraperitoneal dosing; format: in vivo
Summary of the method: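 Male CD-1 mice (~30 g) received 10 mg/kg ip as a 0.5 mg/ml microsuspension in 10% Tween 80/water (20 ml/kg). Plasma (cardiac puncture, EDTA) and PBS-washed brains were collected at 15, 30, 60, 180 and 360 min, n=3 per time. Brains homogenized 1:5 (w/w) in PBS; samples precipitated with acetonitrile plus internal standard and run on HPLC/MS/MS. Dilution-corrected; noncompartmental analysis.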

male CD-1 mice = assay: Marble burying model of anxiety; format: in vivo, mouse; conditions: 15 minute pretreatment
Summary of the method: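 Male CD-1 mice (30–35 g) were habituated 30 min to the test room. After 15 min pretreatment each was placed alone in a cage with 12 evenly spaced marbles on 2.5 cm bedding. Burying recorded over 30 min; counterbalanced design; Dunnett's test versus vehicle.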

C57Bl/6J mice [10] = assay: Operant sensation seeking; format: in vivo, mouse; conditions: 10 min prior to sessions
Summary of the method: (§2)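 Male C57Bl/6J mice (3–5 weeks) responded for varied visual and auditory stimuli: 10–14 daily 1 h FR-1 sessions, then 2 h progressive-ratio sessions. Test compound (0, 3, 10, 30 mg/kg in 10% Tween-80) or reference NAM (0, 1.5, 5, 15 mg/kg in saline; 12 FR sessions) given ip, 20 ml/kg, 10 min pre-session. Latin square, doses 48 h apart. Reinforcers earned analysed by repeated-measures ANOVA/Dunnett.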

C57Bl/6J mice [11] = assay: Food reinforcer self-administration, progressive ratio responding; format: in vivo, mouse; conditions: 3, 10, 30 mg/kg i.p., 10 min prior to sessions
Summary of the method: as §2, with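 “~40 μl of 10% vanilla Ensure:” for “varied visual and auditory stimuli:”, “saline)” for “saline; 12 FR sessions)”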

[12] = male, CD-1, mouse, brain, ip, 10 mg/kg
[13] = mouse, 10 mg/kg intraperitoneal

T1 sequence (P31424 21-1203): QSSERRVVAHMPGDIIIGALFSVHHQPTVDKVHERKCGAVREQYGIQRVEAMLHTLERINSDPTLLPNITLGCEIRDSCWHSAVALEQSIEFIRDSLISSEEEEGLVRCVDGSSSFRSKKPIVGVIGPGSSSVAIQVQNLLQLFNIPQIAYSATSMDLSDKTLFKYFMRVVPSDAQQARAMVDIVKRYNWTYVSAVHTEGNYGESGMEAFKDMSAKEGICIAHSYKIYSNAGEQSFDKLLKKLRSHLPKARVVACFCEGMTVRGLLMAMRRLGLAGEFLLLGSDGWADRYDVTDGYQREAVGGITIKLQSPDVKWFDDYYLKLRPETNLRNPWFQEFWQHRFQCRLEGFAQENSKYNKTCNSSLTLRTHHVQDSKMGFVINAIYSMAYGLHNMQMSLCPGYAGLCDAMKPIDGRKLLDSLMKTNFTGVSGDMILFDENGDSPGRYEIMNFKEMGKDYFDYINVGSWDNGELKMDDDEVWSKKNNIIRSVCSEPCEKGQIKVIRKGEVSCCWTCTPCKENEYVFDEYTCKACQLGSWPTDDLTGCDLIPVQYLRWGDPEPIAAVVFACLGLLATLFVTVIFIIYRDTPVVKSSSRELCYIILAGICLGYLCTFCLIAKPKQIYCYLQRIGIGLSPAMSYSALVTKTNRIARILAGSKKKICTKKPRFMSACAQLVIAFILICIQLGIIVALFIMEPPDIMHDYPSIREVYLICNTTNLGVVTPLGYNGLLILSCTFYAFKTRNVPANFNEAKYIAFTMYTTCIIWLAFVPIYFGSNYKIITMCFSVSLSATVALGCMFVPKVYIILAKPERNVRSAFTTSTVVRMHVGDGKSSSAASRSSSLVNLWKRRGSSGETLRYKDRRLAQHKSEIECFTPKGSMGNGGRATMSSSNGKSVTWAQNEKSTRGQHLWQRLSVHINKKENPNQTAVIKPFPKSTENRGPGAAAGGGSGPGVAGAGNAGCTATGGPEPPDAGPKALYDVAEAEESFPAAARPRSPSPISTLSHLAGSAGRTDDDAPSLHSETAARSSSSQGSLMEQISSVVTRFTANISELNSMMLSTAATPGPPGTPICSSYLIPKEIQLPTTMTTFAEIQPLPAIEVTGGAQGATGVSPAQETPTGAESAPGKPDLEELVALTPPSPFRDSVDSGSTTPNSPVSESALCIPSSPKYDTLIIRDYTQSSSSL
mGlu7, sequence (Q14831 35-915): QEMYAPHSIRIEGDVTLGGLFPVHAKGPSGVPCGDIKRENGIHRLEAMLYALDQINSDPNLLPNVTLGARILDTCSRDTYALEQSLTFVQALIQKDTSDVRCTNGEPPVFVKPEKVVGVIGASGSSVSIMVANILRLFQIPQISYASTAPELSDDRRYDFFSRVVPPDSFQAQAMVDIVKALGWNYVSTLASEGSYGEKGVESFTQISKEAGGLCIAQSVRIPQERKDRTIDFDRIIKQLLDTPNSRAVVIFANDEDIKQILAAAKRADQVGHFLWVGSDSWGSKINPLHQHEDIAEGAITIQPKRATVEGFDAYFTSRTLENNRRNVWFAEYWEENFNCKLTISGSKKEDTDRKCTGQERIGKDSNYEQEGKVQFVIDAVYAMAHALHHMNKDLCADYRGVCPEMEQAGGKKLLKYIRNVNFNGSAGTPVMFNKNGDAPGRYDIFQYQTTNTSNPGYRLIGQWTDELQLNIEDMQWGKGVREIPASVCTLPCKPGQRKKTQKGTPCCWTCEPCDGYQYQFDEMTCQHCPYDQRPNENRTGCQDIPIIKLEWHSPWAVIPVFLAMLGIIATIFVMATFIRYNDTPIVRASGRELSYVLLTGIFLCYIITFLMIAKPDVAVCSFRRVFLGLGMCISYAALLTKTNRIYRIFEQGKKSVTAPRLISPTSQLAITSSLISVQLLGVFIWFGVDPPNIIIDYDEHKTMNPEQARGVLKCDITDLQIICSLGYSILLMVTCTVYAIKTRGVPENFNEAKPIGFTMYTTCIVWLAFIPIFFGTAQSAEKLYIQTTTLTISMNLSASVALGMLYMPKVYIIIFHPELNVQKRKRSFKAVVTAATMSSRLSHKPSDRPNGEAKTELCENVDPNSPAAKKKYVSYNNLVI
mGlu5 in rat cortical astrocytes, sequence (P31424 21-1203): as the sequence (P31424 21-1203) above
mGlu8, sequence (O00222 34-908): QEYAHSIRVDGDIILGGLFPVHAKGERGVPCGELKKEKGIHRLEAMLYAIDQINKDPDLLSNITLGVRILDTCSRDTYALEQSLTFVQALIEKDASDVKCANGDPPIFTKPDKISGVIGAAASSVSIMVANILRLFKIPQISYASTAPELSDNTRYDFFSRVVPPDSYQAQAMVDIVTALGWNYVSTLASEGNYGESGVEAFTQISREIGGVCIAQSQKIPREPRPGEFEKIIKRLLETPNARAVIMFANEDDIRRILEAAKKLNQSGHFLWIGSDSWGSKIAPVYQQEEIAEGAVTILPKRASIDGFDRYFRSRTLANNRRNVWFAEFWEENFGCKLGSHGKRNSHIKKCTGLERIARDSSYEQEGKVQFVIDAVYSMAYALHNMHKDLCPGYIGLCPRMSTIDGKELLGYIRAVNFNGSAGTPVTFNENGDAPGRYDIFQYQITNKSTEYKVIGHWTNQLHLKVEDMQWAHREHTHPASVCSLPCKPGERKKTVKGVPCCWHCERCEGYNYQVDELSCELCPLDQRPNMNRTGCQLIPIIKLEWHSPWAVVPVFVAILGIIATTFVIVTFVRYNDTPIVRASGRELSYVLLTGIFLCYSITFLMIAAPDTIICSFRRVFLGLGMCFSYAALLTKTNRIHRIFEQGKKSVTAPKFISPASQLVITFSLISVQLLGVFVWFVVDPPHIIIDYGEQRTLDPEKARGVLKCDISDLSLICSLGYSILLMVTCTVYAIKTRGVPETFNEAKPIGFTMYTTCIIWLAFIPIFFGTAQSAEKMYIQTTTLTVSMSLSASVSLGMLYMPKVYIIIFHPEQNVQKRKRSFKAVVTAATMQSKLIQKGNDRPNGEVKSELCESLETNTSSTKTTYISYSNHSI
mGlu3, sequence (Q14832 23-879): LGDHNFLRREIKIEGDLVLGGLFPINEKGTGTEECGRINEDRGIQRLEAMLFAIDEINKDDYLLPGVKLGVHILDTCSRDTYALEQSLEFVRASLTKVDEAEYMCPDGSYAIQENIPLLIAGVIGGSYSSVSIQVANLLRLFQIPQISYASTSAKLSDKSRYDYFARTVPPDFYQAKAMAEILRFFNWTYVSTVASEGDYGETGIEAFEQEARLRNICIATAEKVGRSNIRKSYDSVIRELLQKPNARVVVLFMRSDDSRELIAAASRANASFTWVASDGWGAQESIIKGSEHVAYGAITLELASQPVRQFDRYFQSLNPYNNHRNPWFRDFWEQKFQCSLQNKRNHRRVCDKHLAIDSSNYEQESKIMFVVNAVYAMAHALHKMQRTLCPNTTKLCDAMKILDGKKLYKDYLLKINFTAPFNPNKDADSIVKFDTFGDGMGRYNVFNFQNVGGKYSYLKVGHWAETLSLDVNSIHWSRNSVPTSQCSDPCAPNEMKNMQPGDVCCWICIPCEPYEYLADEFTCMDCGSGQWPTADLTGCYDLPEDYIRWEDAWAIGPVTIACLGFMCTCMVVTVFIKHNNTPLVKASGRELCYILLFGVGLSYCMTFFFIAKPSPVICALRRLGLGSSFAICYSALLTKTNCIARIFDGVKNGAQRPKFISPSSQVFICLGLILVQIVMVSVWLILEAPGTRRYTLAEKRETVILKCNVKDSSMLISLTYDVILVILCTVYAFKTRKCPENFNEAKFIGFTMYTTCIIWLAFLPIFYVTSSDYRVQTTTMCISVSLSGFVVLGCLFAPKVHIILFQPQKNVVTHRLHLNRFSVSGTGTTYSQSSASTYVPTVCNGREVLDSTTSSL
mGlu2, sequence (Q14416 19-872): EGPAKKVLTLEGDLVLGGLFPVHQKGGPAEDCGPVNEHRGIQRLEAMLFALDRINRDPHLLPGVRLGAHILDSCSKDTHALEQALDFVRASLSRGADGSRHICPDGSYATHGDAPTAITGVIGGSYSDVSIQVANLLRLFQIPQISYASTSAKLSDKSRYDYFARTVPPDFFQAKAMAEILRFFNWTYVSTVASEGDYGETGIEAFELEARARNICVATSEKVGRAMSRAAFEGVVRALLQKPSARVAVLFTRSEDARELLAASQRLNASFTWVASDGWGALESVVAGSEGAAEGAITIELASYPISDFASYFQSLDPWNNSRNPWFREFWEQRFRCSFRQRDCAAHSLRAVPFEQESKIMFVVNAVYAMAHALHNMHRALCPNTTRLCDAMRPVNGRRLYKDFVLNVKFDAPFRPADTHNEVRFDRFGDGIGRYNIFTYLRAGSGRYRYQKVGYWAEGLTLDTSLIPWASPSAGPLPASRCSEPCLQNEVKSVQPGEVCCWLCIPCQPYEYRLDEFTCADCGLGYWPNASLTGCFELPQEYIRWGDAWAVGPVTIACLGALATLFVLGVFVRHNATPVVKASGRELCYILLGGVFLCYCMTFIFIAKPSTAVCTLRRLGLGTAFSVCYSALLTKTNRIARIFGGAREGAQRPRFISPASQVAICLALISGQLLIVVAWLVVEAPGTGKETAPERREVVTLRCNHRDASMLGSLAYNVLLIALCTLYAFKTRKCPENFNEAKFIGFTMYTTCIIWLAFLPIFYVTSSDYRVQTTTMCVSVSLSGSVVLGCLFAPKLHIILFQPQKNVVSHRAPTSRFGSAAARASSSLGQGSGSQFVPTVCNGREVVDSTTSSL

SMILES: Cc1ccc2ccc(-c3cc(F)cc(C#N)c3)cc2n1 [Compound 3, reference compound]
- % Glu Max (rat mGlu5 [1]; average of n ≥ 3): 1.2 ± 0.3%
- IC50 (rat mGlu5 [1]; read-out: mGlu5 IC50, calcium mobilization, EC80 glutamate, HEK293A cells expressing rat mGlu5, average of n ≥ 3): 9.5 ± 1.6 nM

SMILES: Cc1nc2cc(-c3cc(F)cc(C#N)c3)ccc2s1 [Compound 18, 3-fluoro-5-(2-methylbenzo[d]thiazol-5-yl)benzonitrile]
- IC50 (rat mGlu5 [1]): 61 ± 7 nM
- % Glu Max (rat mGlu5 [1]; average of n ≥ 3): 0.63 ± 0.12%
- block of radioligand binding (rat mGlu5 [2]; [3H]3-methoxy-5-(pyridin-2-ylethynyl)pyridine, at the highest concentration): almost completely block the binding of the radioligand
- Ki for binding relative to potency in the functional assay (rat mGlu5 [2]; [3H]methoxyPEPy competition versus calcium mobilization IC50): approximately eight fold less
- blockade of the glutamate response [3]: near complete blockade
- selectivity, activity against mGlu1 (mGlu1): inactive
- selectivity, activity against mGlu2 (mGlu2): inactive
- selectivity, activity against mGlu3 (mGlu3): inactive
- selectivity, activity against mGlu4 (mGlu4): inactive
- selectivity, activity against mGlu7 (mGlu7): inactive
- selectivity, activity against mGlu8 (mGlu8): inactive
- % Parent Remaining [4]: 18%
- % Parent Remaining [5]: 20%
- fraction unbound at 4 h, 1000 ng/g [6]: 0.001
- fraction unbound at 4 h, 1000 ng/g [7]: 0.005
- fraction unbound at 4 h, 1000 ng/g [8]: 0.006
- Tmax [9, 12]: 15 min
- concentration at 30 min [9, 12]: 3.75 µM
- AUC(0-t) ([9]; male, CD-1, mouse, plasma, ip, 10 mg/kg): 801 ng·h/mL
- AUC0-6h in brain [9, 13]: 1530 ng·h/g
- brain exposure until the one hour time point [9, 13]: above 500 ng/g
- exposure in brain relative to plasma ([9]; mouse, 10 mg/kg intraperitoneal, AUC0-6h): nearly two fold higher
- brain exposure expected at 30 mg/kg ([9]; mouse, assuming a dose linear increase in exposure from the 10 mg/kg study): > 10 µM
- inhibition of marble burying (male CD-1 mice; 30 mg/kg ip): Significant inhibition
- progressive ratio responding for OSS stimuli (C57Bl/6J mice [10]; 3, 10, 30 mg/kg i.p.): dose dependently reduce
- progressive ratio responding for food reinforcer (C57Bl/6J mice [11]): no significant effects

SMILES: Cc1nc(C#Cc2cccnc2)cs1 [MTEP, 3-[(2-methyl-1,3-thiazol-4-yl)ethynyl]pyridine, reference compound]
- inhibition of marble burying (male CD-1 mice; 15 mg/kg ip, positive control): significant effect
- progressive ratio responding for OSS stimuli (C57Bl/6J mice [10]; 1.5, 5, 15 mg/kg i.p.): dose-dependently reduced
